Source: ChEMBL document CHEMBL1124009 (J Med Chem, 1988)
Positions of bridges follow the written chain, without caps; N, C: chain ends. Non-standard residues stand in square brackets, D forms with d. Residues, ends and D or L forms follow the SMILES beside them. Tic = O=C(O)[C@@H]1Cc2ccccc2CN1; dTic = O=C(O)[C@H]1Cc2ccccc2CN1; Pen = CC(C)(S)[C@H](N)C(=O)O

How the values were obtained:
[1] = biological target: Delta-type opioid receptor (Rattus norvegicus, UniProt P33533); test: Binding affinity in competition with [3H]- DPDPE in Opioid receptor delta 1 binding to rat brain membrane
Chain of Delta-type opioid receptor (P33533 whole entry): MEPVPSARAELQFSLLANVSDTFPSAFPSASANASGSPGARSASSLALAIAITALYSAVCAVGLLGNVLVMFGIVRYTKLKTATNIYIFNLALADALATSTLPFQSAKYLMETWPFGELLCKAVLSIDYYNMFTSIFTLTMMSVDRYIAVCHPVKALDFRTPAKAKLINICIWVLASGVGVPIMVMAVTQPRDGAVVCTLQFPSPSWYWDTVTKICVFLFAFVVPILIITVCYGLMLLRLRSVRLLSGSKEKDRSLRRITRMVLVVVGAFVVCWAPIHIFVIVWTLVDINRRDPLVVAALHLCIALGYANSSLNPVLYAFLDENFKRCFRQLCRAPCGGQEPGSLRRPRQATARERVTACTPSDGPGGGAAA
Outline: (§1)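 Brains (minus cerebellum) of male Sprague–Dawley rats (200–250 g) were homogenized, preincubated 30 min at 25 °C and centrifuged twice at 43000g. Homogenate at 0.5% final was incubated with 0.5 nM [3H]CTOP (μ) or 1.0 nM [3H]DPDPE (δ) in 50 mM Tris-HCl pH 7.4 with 5 mM MgCl2, BSA 1 mg/mL and 100 μM PMSF, 120 min at 25 °C, in duplicate. Nonspecific binding was taken with 1 μM naloxone; bound label was filtered and scintillation counted; curves were fit by nonlinear least squares.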

[2] = biological target: Mu-type opioid receptor (Rattus norvegicus, UniProt P33535); test: Binding affinity in competition with [3H]- CTOP in Opioid receptor mu 1 binding to rat brain membrane; outline: as §1
Chain of Mu-type opioid receptor (P33535 whole entry): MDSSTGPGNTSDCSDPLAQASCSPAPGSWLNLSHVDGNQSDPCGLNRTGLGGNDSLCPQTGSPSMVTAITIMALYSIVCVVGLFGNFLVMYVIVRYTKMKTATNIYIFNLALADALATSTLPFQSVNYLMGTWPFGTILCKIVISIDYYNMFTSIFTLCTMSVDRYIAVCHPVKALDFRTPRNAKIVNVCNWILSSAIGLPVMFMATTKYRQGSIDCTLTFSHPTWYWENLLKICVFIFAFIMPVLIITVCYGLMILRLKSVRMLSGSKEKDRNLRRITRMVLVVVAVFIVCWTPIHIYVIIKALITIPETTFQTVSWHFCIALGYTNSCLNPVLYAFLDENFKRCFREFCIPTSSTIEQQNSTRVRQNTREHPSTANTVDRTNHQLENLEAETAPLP

[3] = species on record: Cavia porcellus; test: Negative logarithm of antagonist concentration that requires doubling of agonist concentration to induce original agonist response; conditions: read-out: pA2 (converted)
[4] = biological target: Somatostatin receptor; test: Binding affinity in competition with [125I]- CGP-23996 in somatostatin receptor binding to rat brain membrane
Outline: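 Rat whole-brain membranes (adult male Sprague–Dawley) at 1.0% final tissue were incubated with 0.2 nM [125I]CGP 23,996 and analogues at 100–0.3 μM. Buffer was 50 mM Tris pH 7.4 with 2.0 mg/mL BSA, 20 μg/mL bacitracin and 5 mM MgCl2. Incubation ran 1 h at 37 °C and ended by rapid filtration through BSA-soaked GF/B filters.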

[5] = biological target: Opioid receptors; mu & delta (Rattus norvegicus) (UniProt P33533+P33535); test: Ratio of selective binding affinity of mu receptor to that of delta opioid receptor; type: protein assay
Chain of Opioid receptors; mu & delta (Rattus norvegicus) (P33533 whole entry, looked up): as the sequence (P33533 whole entry) above
Chain of Opioid receptors; mu & delta (Rattus norvegicus) (P33535 whole entry, looked up): as the sequence (P33535 whole entry) above

[6] = Ratio of selective binding affinity of mu receptor to that of somatostatin receptor
[7] = species on record: Cavia porcellus; test: Intrinsic agonist activity in guinea Pig Ileum (GPI) was determined; type: functional; conditions: filed as agonist
Outline: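 Longitudinal muscle–myenteric plexus strips of ileum from male Hartley guinea pigs (200–500 g) sat in Krebs–bicarbonate at 37 °C under 95% O2/5% CO2 at 1 g tension. Strips were field-stimulated at 0.1 Hz with 0.4-ms supramaximal pulses, and isometric twitches were recorded. Agonist action was taken as twitch inhibition. pA2 came from PL017 (μ agonist) dose–response curves without and with several antagonist concentrations.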

[8] = biological target: Mu-type opioid receptor (Rattus norvegicus) (UniProt P33535); test: Percentage inhibition in competition with [3H]- CTOP in Opioid receptor mu 1 binding to rat brain membrane at 10000 nM
Chain of Mu-type opioid receptor (Rattus norvegicus) (P33535 whole entry): as above

[9] = biological target: Mu-type opioid receptor (Rattus norvegicus) (UniProt P33535); test: Binding affinity of compound in competition with [3H]- CTOP in Opioid receptor mu 1 binding to rat brain membrane at 10000 nM

Row | Structure (SMILES) | Kb [3] [nM] | Ratio [5] | Ratio [6] | also measured
1 | C[C@@H](O)[C@@H]1NC(=O)[C@H](CCCCN)NC(=O)C(Cc2c[nH]c3ccccc23)NC(=O)[C@H](Cc2ccc(O)cc2)NC(=O)[C@@H](NC(=O)[C@H](N)Cc2ccccc2)CSSC(C)(C)[C@@H](C(=O)N[C@@H](CO)C(N)=O)NC1=O (stereo in doubt) [listing 1 of 2 here] | 575 | – | – | IC50 [1]: > 10000 nM; IC50 [2]: 20 nM
2 | CC(C)[C@H](NC(=O)[C@H]1NC(=O)[C@H]([C@@H](C)O)NC(=O)[C@H](CCCCN)NC(=O)[C@@H](Cc2c[nH]c3ccccc23)NC(=O)[C@H](Cc2ccc(O)cc2)NC(=O)[C@@H](NC(=O)[C@H]2Cc3ccccc3CN2)CSSC1(C)C)C(N)=O | 257 | – | – | IC50 [1]: 2120 nM; IC50 [2]: 46 nM
3 | C[C@@H](O)[C@H](NC(=O)[C@H]1NC(=O)[C@H](CC(N)=O)NC(=O)[C@H](Cc2ccccc2)NC(=O)[C@@H](NC(=O)[C@@H](N)Cc2ccc(O)cc2)CSSC1(C)C)C(N)=O | – | > 1.3 | > 1.3 | IC50 [4]: >= 10000 nM
4 | C[C@@H](O)[C@H](NC(=O)[C@H]1NC(=O)[C@H]([C@@H](C)O)NC(=O)[C@H](CCCN=C(N)N)NC(=O)[C@H](Cc2c[nH]c3ccccc23)NC(=O)[C@H](Cc2ccc(O)cc2)NC(=O)[C@@H](NC(=O)[C@@H]2Cc3ccccc3CN2)CSSC1(C)C)C(N)=O (H-[Tic]CYWRT[Pen]T-NH2; disulfide 2-7) | – | 1060 | 28600 | IC50 [4]: 34336 nM
5 | C[C@@H](O)[C@H](NC(=O)[C@H]1NC(=O)[C@H]([C@@H](C)O)NC(=O)[C@H](CCCCN)NC(=O)[C@@H](Cc2c[nH]c3ccccc23)NC(=O)[C@H](Cc2ccc(O)cc2)NC(=O)[C@@H](NC(=O)[C@H](N)Cc2ccccc2)CSSC1(C)C)C(N)=O | 79.4 | – | – | IC50 [1]: 1150 nM
6 | C[C@@H](O)[C@@H]1NC(=O)[C@H](CCCCN)NC(=O)C(Cc2c[nH]c3ccccc23)NC(=O)[C@H](Cc2ccc(O)cc2)NC(=O)[C@@H](NC(=O)[C@H](N)Cc2ccccc2)CSSC(C)(C)[C@@H](C(=O)N[C@@H](CC(N)=O)C(N)=O)NC1=O (stereo in doubt) | – | > 77 | 6.3 | –
7 | CC(C)[C@H](NC(=O)[C@H]1NC(=O)[C@H]([C@@H](C)O)NC(=O)[C@H](CCCCN)NC(=O)[C@H](Cc2c[nH]c3ccccc23)NC(=O)[C@H](Cc2ccc(O)cc2)NC(=O)[C@@H](NC(=O)[C@H]2Cc3ccccc3CN2)CSSC1(C)C)C(N)=O | – | 46 | 43 | IC50 [4]: 1992 nM
8 | C[C@@H](O)[C@H](NC(=O)[C@H]1NC(=O)[C@H](CCCCN)NC(=O)C(Cc2c[nH]c3ccccc23)NC(=O)[C@@H](Cc2ccc(O)cc2)NC(=O)[C@@H](NC(=O)[C@H]2Cc3ccccc3CN2)CSSC1(C)C)C(N)=O (stereo in doubt) | – | > 1 | 1.5 | –
9 | C[C@@H](O)[C@H](NC(=O)[C@H]1NC(=O)[C@H]([C@@H](C)O)NC(=O)[C@H](CCCNC(=N)N)NC(=O)[C@@H](Cc2c[nH]c3ccccc23)NC(=O)[C@H](Cc2ccc(O)cc2)NC(=O)[C@@H](NC(=O)[C@H](N)Cc2ccccc2)CSSC1(C)C)C(N)=O | 75.9 | 2530 | 4020 | IC50 [4]: 8452 nM
10 | C[C@@H](O)[C@H](NC(=O)[C@H]1NC(=O)[C@H]([C@@H](C)O)NC(=O)[C@H](CCCN)NC(=O)C(Cc2c[nH]c3ccccc23)NC(=O)[C@@H](Cc2ccc(O)cc2)NC(=O)[C@@H](NC(=O)[C@H]2Cc3ccccc3CN2C(=O)CN)CSSC1(C)C)C(N)=O (stereo in doubt) | – | 19 | 70 | –
11 | C[C@@H](O)[C@H](NC(=O)[C@H]1NC(=O)[C@H]([C@@H](C)O)NC(=O)[C@H](CCCCN)NC(=O)C(Cc2c[nH]c3ccccc23)NC(=O)[C@H](Cc2ccc(O)cc2)NC(=O)[C@@H](NC(=O)C(N)Cc2c[nH]c3ccccc23)CSSC1(C)C)C(N)=O (stereo in doubt) | – | > 1590 | 254 | Activity [7]: Agonist
12 | C[C@@H](O)[C@H](NC(=O)[C@H]1NC(=O)[C@H]([C@@H](C)O)NC(=O)[C@H](CCCN)NC(=O)[C@@H](Cc2c[nH]c3ccccc23)NC(=O)[C@H](Cc2ccc(O)cc2)NC(=O)[C@@H](NC(=O)[C@H]2Cc3ccccc3CN2)CSSC1(C)C)C(N)=O | 41.7 | – | – | IC50 [1]: 16000 nM; IC50 [2]: 1.4 nM
13 | C[C@@H](O)[C@@H]1NC(=O)[C@H](CCCCN)NC(=O)C(Cc2c[nH]c3ccccc23)NC(=O)[C@H](Cc2ccc(O)cc2)NC(=O)[C@@H](NC(=O)[C@H](N)Cc2ccccc2)CSSC(C)(C)[C@@H](C(N)=O)NC1=O (stereo in doubt) | – | > 87 | 17 | –
14 | C[C@@H](O)[C@H](NC(=O)[C@H]1NC(=O)[C@H]([C@@H](C)O)NC(=O)[C@H](CCCN=C(N)N)NC(=O)[C@@H](Cc2c[nH]c3ccccc23)NC(=O)[C@H](Cc2ccc(O)cc2)NC(=O)[C@@H](NC(=O)[C@H]2Cc3ccccc3CN2)CSSC1(C)C)C(N)=O (H-[dTic]CY[dW]RT[Pen]T-NH2; disulfide 2-7) | 2.04 | – | – | IC50 [1]: 1270 nM; IC50 [2]: 1.2 nM
15 | C[C@@H](O)[C@@H]1NC(=O)[C@H](CCCN)NC(=O)C(Cc2c[nH]c3ccccc23)NC(=O)[C@H](Cc2ccc(O)cc2)NC(=O)[C@@H](NC(=O)[C@H](N)Cc2ccccc2)CSSC(C)(C)[C@@H](C(N)=O)NC1=O (stereo in doubt) | – | > 53 | 253 | –
16 | C[C@@H](O)[C@H](NC(=O)[C@H]1NC(=O)[C@H]([C@@H](C)O)NC(=O)[C@H](CCCCN)NC(=O)C(Cc2c[nH]c3ccccc23)NC(=O)[C@@H](Cc2ccc(O)cc2)NC(=O)[C@@H](NC(=O)[C@H]2Cc3ccccc3CN2)CSSC1(C)C)C(N)=O (stereo in doubt) [listing 1 of 2 here] | 7.94 | – | – | IC50 [1]: 9320 nM; IC50 [2]: 1.2 nM
17 | C[C@@H](O)[C@H](NC(=O)[C@H]1NC(=O)[C@H]([C@@H](C)O)NC(=O)[C@H](CCCCN)NC(=O)C(Cc2c[nH]c3ccccc23)NC(=O)[C@@H](Cc2ccc(O)cc2)NC(=O)[C@@H](NC(=O)[C@H]2Cc3ccccc3CN2)CSSC1(C)C)C(N)=O (stereo in doubt) [listing 2 of 2 here] | – | 7770 | 791 | –
18 | C[C@@H](O)[C@H](NC(=O)[C@H]1NC(=O)[C@H]([C@@H](C)O)NC(=O)[C@H](CCCCN)NC(=O)[C@H](Cc2c[nH]c3ccccc23)NC(=O)[C@H](Cc2ccc(O)cc2)NC(=O)[C@@H](NC(=O)[C@@H](N)Cc2ccccc2)CSSC1(C)C)C(N)=O | – | 312 | 395 | IC50 [4]: 1462 nM
19 | C[C@@H](O)[C@H](NC(=O)[C@H]1NC(=O)[C@H](CC(N)=O)NC(=O)[C@H](Cc2ccc(O)cc2)NC(=O)[C@@H](NC(=O)[C@@H](N)Cc2ccccc2)CSSC1(C)C)C(N)=O | – | – | – | inhibition [8]: 17%; IC50 [4]: > 100000 nM
20 | C[C@@H](O)[C@H](NC(=O)[C@@H]1NC(=O)[C@H](CCCCN)NC(=O)C(Cc2c[nH]c3ccccc23)NC(=O)[C@H](Cc2ccc(O)cc2)NC(=O)[C@@H](NC(=O)[C@@H](N)Cc2ccccc2)CSSC1(C)C)C(N)=O (stereo in doubt) | – | – | – | inhibition [9]: 18%
21 | C[C@@H](O)[C@@H]1NC(=O)[C@H](CCCCN)NC(=O)C(Cc2c[nH]c3ccccc23)NC(=O)[C@H](Cc2ccc(O)cc2)NC(=O)[C@@H](NC(=O)[C@H](N)Cc2ccccc2)CSSC(C)(C)[C@@H](C(=O)N[C@@H](CO)C(N)=O)NC1=O (stereo in doubt) [listing 2 of 2 here] | – | > 490 | 94 | –
